# This is a sample that favours compounds with a hit; in the whole collection about 4.7% have one here.
# AHR act: human AHR activation; AHR-responsive luciferase reporter cells, luminescence; activation, % at 5 µM; 2.5% of 320,000 active; AID 2796; in the data active means activation above about 47%;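 further: 0% = vehicle wells and 100% = reference agonist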
# Target sequence (P35869 whole entry, looked up): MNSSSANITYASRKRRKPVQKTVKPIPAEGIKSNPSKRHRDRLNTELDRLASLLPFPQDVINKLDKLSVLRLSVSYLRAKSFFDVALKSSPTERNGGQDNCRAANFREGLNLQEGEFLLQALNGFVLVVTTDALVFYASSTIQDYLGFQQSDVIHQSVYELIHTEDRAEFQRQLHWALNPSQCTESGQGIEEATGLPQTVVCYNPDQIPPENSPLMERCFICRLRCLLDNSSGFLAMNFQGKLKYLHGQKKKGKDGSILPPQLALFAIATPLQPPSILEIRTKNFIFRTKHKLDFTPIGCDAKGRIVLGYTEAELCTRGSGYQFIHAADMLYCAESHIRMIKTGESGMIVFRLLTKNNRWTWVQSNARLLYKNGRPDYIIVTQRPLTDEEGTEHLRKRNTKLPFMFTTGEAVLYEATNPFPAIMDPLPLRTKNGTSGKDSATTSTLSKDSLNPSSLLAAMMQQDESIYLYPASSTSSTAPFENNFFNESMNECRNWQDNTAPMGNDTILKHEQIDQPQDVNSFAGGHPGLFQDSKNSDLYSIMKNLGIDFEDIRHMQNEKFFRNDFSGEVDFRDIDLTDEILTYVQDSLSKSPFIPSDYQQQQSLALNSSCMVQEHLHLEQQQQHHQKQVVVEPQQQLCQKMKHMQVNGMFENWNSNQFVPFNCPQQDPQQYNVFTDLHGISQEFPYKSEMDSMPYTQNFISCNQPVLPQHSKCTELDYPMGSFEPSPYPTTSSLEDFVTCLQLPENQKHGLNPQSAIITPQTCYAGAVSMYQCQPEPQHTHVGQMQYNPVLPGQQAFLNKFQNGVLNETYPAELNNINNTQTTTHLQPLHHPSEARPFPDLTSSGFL
# MC4R barr agon: activates human MC4R beta-arrestin recruitment | U2OS MC4R beta-arrestin complementation, luminescence; percent of melanotan II response, DMSO zero | P32245 | activation, % at 8.9 µM | 0.98% of 360,000 active | AID 540308;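 active means activation above a per-plate cutoff, the mean activation of sample wells on that plate plus 3 SD, cut at about 8% in these data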
# FXN GAA850 act: increases GAA850 frataxin promoter reporter activity. 0.56% of 360,000 active. activation, % at 6 µM. AID 540364. HEK293 lucGAA850 FXN promoter luciferase reporter, 24 h; percent of 10 µM SAHA response;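 active means activation above the average of all compounds screened plus 3 SD, cutoff fixed separately per campaign, cut at about 7.5% in these data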;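 further: 0% = DMSO wells and 100% = 10 µM SAHA wells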
# HTR2A ag: agonists of mouse serotonin 5-HT2A receptor (HTR2A); CHO-K1 mHTR2A beta-arrestin complementation, luminescence; percent of 30 µM serotonin response; activation, % at 7.6 µM; 0.66% of 360,000 active; AID 624169;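 active means activation above a run cutoff, the mean activation of all tested compounds plus 3 SD, cut at about 14% in these data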;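 further: 0% = plate median of compound wells and 100% = 30 µM serotonin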
# MC4R antagonist: antagonists of human melanocortin 4 receptor (MC4R); P32245; MC4R-expressing cells, MTII-stimulated cAMP, LANCE TR-FRET; inhibition, % at 6.5 µM; 0.48% of 360,000 active;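 active means inhibition above its plate's cutoff, the mean of tested wells on that plate plus 3 SD, cut at about 29% in these data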;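 further: 0% = Melanotan II alone and 100% = Melanotan II plus saturating MCL0020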
#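 Assay system: U2OS-MC4R stable cell line; Also added: Melanotan II; Technique: Eu-cAMP/anti-cAMP TR-FRET, emission 671 nm; Times: 30-min compound, 1-h challenge, 1-h detection, room temperature.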
# An asterisk follows results filed as active; nt = not tested or not shown; ! = not active in a repeat.
SMILES,AHR act,MC4R barr agon,FXN GAA850 act,HTR2A ag,MC4R antagonist
CCOC(=O)C1=CCN(S(=O)(=O)c2ccc(C)cc2)C1c1cccc(F)c1 (centres undefined),nt,nt,nt,1.2,nt
COc1ccc(OC)c(NC(=O)CS(=O)(=O)c2ccccc2)c1,2.6,-2.0,0.1,9.3,12.5
Cc1c(C(=O)O)oc2c1ccc1ccccc12,10.8,-1.6,-1.1,1.5,5.5
CCn1c(/C=C/c2ccccc2)nc2ccccc2c1=O,79.1*,1.5,1.6,-0.2,-0.1
COc1cccc(C(=O)COC(=O)c2ccc(NC(=O)c3ccccc3)cc2)c1,4.5,8.7*,0.9,-1.1,-0.2
Cc1ccccc1Nc1nc(N)[nH]c(=O)c1N=O,nt,nt,nt,-6.8,nt
CCC(=O)Nc1ccc2c(c1)C(=O)c1ccccc1C2=O,68.8*,-1.8,4.7,1.2,-8.2
COc1ccc(-c2n[nH]c(C)c2-c2ccc(Cl)cc2)c(O)c1,14.2,9.1*,-0.5,7.2,-3.7
COc1cc([N+](=O)[O-])ccc1NC(=O)CSc1nc2ccccc2n1-c1ccccc1,61.3*,nt,nt,nt,nt
CCOC(=O)C1(CCCc2ccccc2)CCN(C(=O)c2n[nH]c(CC)c2C)CC1,nt,2.8,-0.2,-2.5,-0.6
CCN(CC(=O)NCc1cccs1)C(=O)CCOc1ccccc1,-0.4,0.8,-0.5,1.6,14.7
O=C(Nc1cnccn1)Nc1cccc(Cl)c1Cl,49.4*,-1.6,3.2,6.5,4.0
Cc1cc2nn(-c3cccc4ccccc34)nc2cc1NC(=O)c1cccs1,57.1*,1.2,0.7,-1.9,0.4
O=C(Nc1ncc2c(n1)-c1ccccc1CC2)c1cccs1,63.1*,1.6,1.2,-2.8,19.4
COCCNC(=O)C1(C)CCN(C(=O)c2ccc3sccc3c2)C1 (centres undefined),nt,-0.6,0.8,0.7,4.6
CCCCn1c(O)c(N=Nc2ccccn2)c2ccccc21,38.8,-1.1,4.6,-2.9,6.4
COc1ccc(C(=O)NC(=S)N2CCOCC2)cc1[N+](=O)[O-],18.1,-3.3,2.1,0.8,1.5
COc1ccc(OC)c(/C=C2/Sc3ccccc3C2=O)c1,16.5,9.5*,1.8,-1.6,8.9
Cc1cccc(NC(=O)NCc2ccc3c(c2)OCO3)c1C,0.7,-1.2,1.9,-3.8,5.5
c1ccc(-c2nc(NCc3cccnc3)c3ccccc3n2)cc1,3.0,0.7,3.8,-0.7,1.5
COc1cccc(CNC(=O)CN2C(=O)CSc3ccc(S(=O)(=O)N4CCCCC4)cc32)c1,1.3,-3.2,1.3,-3.6,7.3
COc1cc(C#Cc2c(-c3cncn3C)n(C)c3ccc(-c4cc(OC)c(OC)c(OC)c4)cc23)cc(OC)c1,40.0,0.2,0.7,-1.2,8.8
COCCn1c(SCC(=O)Nc2ccc(F)cc2F)nc2c([nH]c3ccccc32)c1=O,70.8*,-1.5,3.3,3.7,-1.3
COc1ccc(CCNC(=O)CN2C(=O)c3cccc4cccc(c34)C2=O)cc1OC,4.2,-0.1,1.1,0.2,2.5
Cc1nc(-c2cccnc2)sc1C(N)=O,-0.3,-1.1,-3.1,-0.8,6.2
SMILES,AHR act,MC4R barr agon,FXN GAA850 act,HTR2A ag,MC4R antagonist
O=C(COC(=O)c1n[nH]c2ccccc12)Nc1ccc(Cl)cc1[N+](=O)[O-],11.7,9.1*,1.6,7.4,-9.7
CCc1ccc(OCC(=O)Nc2ccc(S(=O)(=O)N3CCCC3)cc2)c(Br)c1,-2.7,21.2*,-1.2,-1.8,13.9
COc1ccccc1-n1c(=O)oc2ccc(Cl)cc2c1=O,68.2*,-1.2,1.4,1.6,-8.1
N#C/C(=C\Nc1ccc2cn[nH]c2c1)c1nc(-c2ccc(Cl)cc2)cs1,52.2*,-1.8,4.0,-3.9,16.8
CCCNC(=O)c1ccccc1NC(=O)c1ccccc1N(C)S(C)(=O)=O,-1.3,-0.3,0.5,-3.3,-4.1
COc1c(Br)cc(Br)cc1/C=N/NC(=O)c1ccncc1,57.5*,-1.7,-1.0,-8.8,0.2
COc1ccc(S(=O)(=O)N(C)C[C@H]2OCc3cn(nn3)CCCC(=O)N([C@@H](C)CO)C[C@@H]2C)cc1,nt,nt,nt,1.6,nt
COc1ccccc1/C=C/C(=O)c1cc(Br)ccc1OC(=O)c1ccco1,74.0*,-2.7,-0.7,-2.9,-0.3
CCN(CC)C(=O)CSc1nc2c(c(-c3cccnc3)c1C#N)CCCC2,67.2*,1.5,2.4,4.7,2.0
Cc1ccc(-c2nc3ccccc3c(=O)n2CCCn2ccnc2)cc1,5.2,3.4,0.1,1.2,1.2
CC(Oc1ccccc1F)c1nnc(SCC(=O)Nc2ccc(N3CCOCC3)cc2)o1 (centres undefined),1.8,-0.6,1.1,7.9,3.4
O=C(NNc1nc2c(F)cc(F)cc2s1)C1COc2ccccc2O1 (centres undefined),5.5,-6.5,1.7,-3.4,11.5
COc1ccccc1Nc1nc(-c2sc(NC(=O)c3cccc(Cl)c3)nc2C)cs1,32.4,nt,nt,nt,nt
O=C(Nc1cccnc1)c1ccc2ccccc2c1O,47.7*,0.6,3.6,-5.8,-1.2
O=C(CCc1nc2ccccc2[nH]1)NCc1ccc2c(c1)OCO2,7.7,-1.1,-0.7,-8.6,14.5
CCOc1ccc(/C=N/NC(=O)Nc2ccccc2)cc1,60.8*,1.1,3.5,-4.1,5.3
Cn1c(=O)n(C)c2cc3[nH]cnc3cc21,-1.1,0.3,-0.5,-1.8,8.1
O=C(Nc1cccnc1)C1CC(=O)N(c2ccc(F)cc2)C1 (centres undefined),5.1,0.8,-1.9,-5.8,-4.4
COc1ccc(-c2csc(C(C)(NC(C)=O)c3ccccc3)n2)cc1 (centres undefined),nt,-0.8,3.1,-5.5,5.5
Cc1sc(NC(=O)C2=COCCO2)c(C(N)=O)c1C,5.2,-2.1,0.8,7.2,0.1
COc1ccc(OC)c(NC(=O)Nc2ccc(O)c3ccccc23)c1,48.6*,-2.9,0.2,-8.4,0.3
CCCCCC(=O)Nc1nc(C)c(-c2csc(Nc3cc(Cl)ccc3OC)n2)s1,50.5*,-1.8,1.7,-8.3,10.7
CC1(C)COC(c2cc3c(cc2Br)OCO3)OC1,nt,5.7,-0.8,4.8,5.3
CC1=Nc2ccc(C)cc2/C1=C/c1c(N)n2oc(C)cc2nc1=O,6.2,9.2*!,0.8,1.6,12.4
O=C(Nc1cc(SCCO)cc([N+](=O)[O-])c1)c1ccc(Br)o1,51.9*,-0.8,0.8,-3.2,6.0
O=C(CN1C(=O)c2cccc3cccc1c23)Nc1cccnc1,53.8*,1.5,-1.7,3.2,4.3
O=C(Nc1ccc(O)c(-c2nc3ccccc3s2)c1)C1=COCCO1,49.7*,2.9,1.1,4.1,-5.9
Cc1cc(N)c(-n2cc3c(=O)n(C)c(=O)n(C)c3c2)cc1C,55.7*,3.9,5.0,3.4,-3.8
Cc1ccc(-c2cc(-c3ccccc3)c(C#N)c(Br)n2)cc1,-0.7,-0.9,1.2,1.8,8.6
COc1nnc(-c2ccc(N3CCCCC3)c(N)c2)c2ccccc12,64.3*,-0.7,3.5,3.5,5.7

# Screens as filed in PubChem BioAssay.
